# Source: PubChem BioAssay
# Beta2AR agonist: human beta-2 adrenergic receptor agonism by FAP. Am2.2-beta2AR cells, FAP receptor internalization, flow cytometry. hit rate 0.43% among 340,000. P07550. response, % (no concentration beside the values);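 active = response above a set limit, near 3 SD of response in nonfluorescent compounds, cut at about 42% in these data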
# Target sequence (P07550 whole entry, looked up): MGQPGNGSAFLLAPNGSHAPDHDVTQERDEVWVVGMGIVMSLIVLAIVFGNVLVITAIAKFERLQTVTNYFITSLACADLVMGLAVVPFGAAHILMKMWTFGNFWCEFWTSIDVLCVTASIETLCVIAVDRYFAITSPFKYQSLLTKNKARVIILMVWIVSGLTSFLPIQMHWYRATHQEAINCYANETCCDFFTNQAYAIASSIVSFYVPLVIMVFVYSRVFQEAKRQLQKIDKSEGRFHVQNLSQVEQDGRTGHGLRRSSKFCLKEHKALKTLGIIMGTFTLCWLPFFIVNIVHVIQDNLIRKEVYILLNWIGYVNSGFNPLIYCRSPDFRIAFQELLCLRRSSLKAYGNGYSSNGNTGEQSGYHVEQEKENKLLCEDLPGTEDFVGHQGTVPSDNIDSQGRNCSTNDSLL
# CHOP inhibitor: inhibitors of CHOP induction in ER stress response; CHO-K1 CHOP-promoter luciferase, tunicamycin-induced, 15-18 h; inhibition, % at 10 µM; hit rate 3.8% among 220,000;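 active = compounds that reduced the stress-induced luciferase reporter signal by more than about 70% of percent inhibition, limit read from the data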
# UPR CHOP act: activators of apoptotic arm of unfolded protein response (CHOP). CHO-CHOP luciferase reporter, UPR activation, luminescence; percent of tunicamycin response over DMSO baseline. hit rate 0.34% among 330,000. activation, % at 10 µM;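 active = at 10 µM dose, activation of 40% or more, normalized to positive control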
#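 System: CHO-CHOP luciferase reporter cell line | Buffer or medium: F12 medium containing 10% fetal bovine serum | Doses: One dose, 10 µM in 0.5% DMSO | Times: 6 h compound exposure at 37 °C after overnight seeding | Signal: Luciferase luminescence | Read-out: % activation vs tunicamycin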
# VLA-4 inh: inhibition in a human VLA-4 binding assay | P13612 | inhibition, % (about 7 µM as worked out from the volumes in the protocol) | hit rate 0.2% among 330,000 | VLA-4 expressing cells, ligand binding flow cytometry; in the data active = inhibition above about 50%
# XBP1 UPR activ: adaptive UPR (XBP1) activation; activation, % at 20 µM; CHO-XBP1 luciferase reporter, IRE1-XBP1 UPR activation, luminescence; percent of tunicamycin response, DMSO as zero; hit rate 0.33% among 330,000; AID 463104;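 active = versus positive control, 20 µM dose yields 30% or more activation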
#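 assay system = CHO-XBP1 luciferase reporter cells | amount = 1000 cells/well | buffer or medium = F12 plus 10% FBS | compound dosing = single point, 20 µM final compound, 1% DMSO | incubation = 16-18 h cell attachment at 37 °C, then 6 h compound exposure | detection = Steady-Glo luminescence read | controls = tunicamycin 10 µg/mL and vehicle-only wells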
# Numbers stand for hits; i = inactive; nt = no result shown. This excerpt belongs to a sample that is enriched for hits.
SMILES,Beta2AR agonist,CHOP inhibitor,UPR CHOP act,VLA-4 inh,XBP1 UPR activ
Cc1cc(C(=O)N/N=C/c2cc(Br)ccc2OC(=O)c2ccc(Br)cc2)n[nH]1,nt,i,i,i,i
CC(C)(C)c1ccc(OCCCNCc2ccccc2)cc1,i,95,i,i,i
CCOc1ccccc1C(=O)Nc1nncs1,i,i,i,i,i
COc1cccc(NC(=O)Nc2cccc(C(=O)O)c2)c1,i,76,i,i,i
CCOC(=O)/C(N=Nc1c(Br)cc(Br)cc1Br)=C(\C)O,i,84.7,i,i,i
CCc1nnc(NC(=O)Cn2nc(-c3ccc(OC)c(OC)c3)ccc2=O)s1,i,i,i,i,i
CCC(=O)Nc1ccc2c(c1)Cc1cc([N+](=O)[O-])ccc1-2,i,nt,nt,nt,nt
CCCCOC(=O)CSc1nnc(-c2ccc(Cl)cc2Cl)o1,i,71,i,i,i
CC(/C=N/n1c(-c2ccc(Cl)cc2)n[nH]c1=S)=C\c1ccco1,i,95.5,i,i,i
C=CCOc1nc2c(c(=O)n(C)c(=O)n2C)n1Cc1ccccc1Cl,i,i,i,i,i
O=C(CN1C(=O)S/C(=C\c2ccccc2)C1=O)NNC(=O)c1ccccc1O,i,i,i,i,i
COc1ccc(O)c(/C=N/NC(=S)Nc2cccc(S(=O)(=O)N(C)C)c2)c1,i,i,nt,i,nt
Cc1ccccc1CCN(C(=O)Cn1nnc2ccccc21)C(C(=O)NCC1CCCO1)c1nc2ccccc2n1C (centres undefined),i,82,i,i,i
FC(F)(F)c1nc(N2CCCC2)ncc1-c1nnnn1-c1ccccc1,i,72,i,i,i
Cc1cc(C)c(Cn2cnc(-c3ccc([N+](=O)[O-])cc3)c2)c(C)c1,i,76,i,i,i
CC(C)C(=O)NC(Nc1cc(C(F)(F)F)ccc1Cl)C(Cl)(Cl)Cl (centres undefined),i,72.1,i,i,i
Cc1ccc(C(=O)NCCSc2ccc(Cl)cc2)cc1S(=O)(=O)Nc1ccccc1,i,79,i,i,i
CCOC(=O)C1=C(N)c2ccccc2CC1C1CCCC1 (centres undefined),i,90.9,i,i,i
Cc1ccc(S(=O)(=O)NCCC(=O)N2CCN(Cc3ccccc3)CC2)cc1,i,82,i,i,i
COc1ccc(CC(=O)Nc2ccc(-c3nnc(-c4ccccc4)o3)cc2)cc1OC,i,74,i,i,i
CCOC(=O)Cn1nnc(-c2ccc(SC)cc2)n1,i,i,i,i,i
COc1ccc(NC(=O)Cc2c(SC)c3ccccc3n2Cc2ccccc2)cc1,i,74,i,i,i
CCc1ccc(OCC(=O)NC(=S)Nc2cccc(CO)c2)c(Br)c1,i,83,i,i,i
O=C1CNC(=S)N1Cc1cccc(Cl)c1,i,nt,i,i,i
CSc1nc2nc(C)c(CCC(=O)OCC(=O)Nc3ccc(F)cc3)c(C)n2n1,i,nt,i,nt,i
SMILES,Beta2AR agonist,CHOP inhibitor,UPR CHOP act,VLA-4 inh,XBP1 UPR activ
O=C1NC(=Nc2ccc(Cl)cc2)SC1Cc1cc(Cl)ccc1Cl (centres undefined),i,71,i,i,i
CCOc1ccc(S(=O)(=O)N2CCCC(C(=O)N3CCN(c4ccccc4)CC3)C2)cc1 (centres undefined),i,nt,i,i,i
Cc1ccc(Sc2ccc(NC(=O)CCl)cc2)c(C)c1,nt,84,i,i,i
O=C(NN=C1CCCCCC1)c1ccc(Cl)s1,i,nt,i,i,i
COc1ccc(-c2ccnc(-c3ccc(O)cc3)n2)cc1,i,i,i,i,i
COc1ncnc(OC)c1S(=O)(=O)Nc1ccc(C(F)(F)F)cc1,i,nt,i,i,i
CCc1cccc2c1NC(=O)C2=O,i,nt,nt,nt,nt
CCCn1c(C(=O)OC)cc2c1ccn2-c1ccc(F)cc1,i,71,i,i,i
Cc1ccc(NC(=O)Cn2c(-c3ccc(F)cc3)cnc2SCC(=O)Nc2c(C)cccc2C)cc1,i,81,i,i,i
C/C(=N\NC(=O)COc1ccc(C(C)(C)C)cc1)c1ccccc1,i,81,i,i,i
COc1ccc(NS(=O)(=O)c2cccc(NC(=O)c3cnccn3)c2)cc1Br,i,i,i,i,i
CSCCC(NC(=O)c1ccco1)C(=O)NCC1CCCCC1 (centres undefined),i,nt,i,i,i
CC1=CCC(C(=O)O)C(C(=O)NC2CCCCC2)C1 (centres undefined),i,nt,i,i,i
O=C(c1ccccc1)C(O)C(c1ccccc1)N1CCOCC1 (centres undefined),i,nt,i,i,i
O=C(Nc1cccc(F)c1)c1c(F)c(F)c(F)c(F)c1F,i,79,i,i,i
CN1CCN(CC(O)c2ccccc2)CC1 (centres undefined),nt,80,i,i,i
COc1ccc(N2CCN(C(c3cccc(OC)c3OC)c3nnnn3C3CCCC3)CC2)cc1 (centres undefined),i,74,i,i,i
N#Cc1ccc(COC(=O)c2cnc(Cl)c(Cl)c2)cc1,i,nt,i,i,i
CCc1nc(SCC(=O)Nc2nnc(CC)s2)c2c(C)c(C)sc2n1,i,96,i,i,i
CCOC(=O)c1c(C)[nH]c(C(=O)COC(=O)/C=C/c2ccc(O)c(OC)c2)c1C,i,i,i,i,i
O=C(OCC(=O)C12CC3CC(CC(C3)C1)C2)c1cnccn1,i,nt,i,i,i
Fc1ccc(C2=Nc3cccc4cccc(c34)N2)cc1,i,i,i,i,i
CCOC(=O)c1[nH]c(CSc2nnc(-c3ccc(OC)cc3)o2)c(C(=O)OCC)c1C,i,70.1,i,i,i
CCCCCCn1c(CN2CCN(CCO)CC2)nc2c1c(=O)n(C)c(=O)n2C,i,i,i,i,i
CCOc1cc2[nH]c(=S)n(CCOC)c(=O)c2cc1OCC,i,i,i,i,i
SMILES,Beta2AR agonist,CHOP inhibitor,UPR CHOP act,VLA-4 inh,XBP1 UPR activ
C=CCNCCCOc1ccc(Cl)cc1C(C)(C)C,i,72,i,i,i
O=C(COc1ccccc1)N1CCN(C(=O)c2ccccc2F)CC1,i,nt,i,i,i
O=C(COc1ccc(-c2ccccc2)cc1)N/N=C/c1ccccc1Br,i,i,i,i,i
CCCCCn1c(CCC(=O)Oc2ccccc2OC)nc2c1c(=O)[nH]c(=O)n2CCCC,i,71,i,i,i
C[C@H](NC(=O)CCCOc1ccc(Cl)cc1Cl)c1nnc2ccccn12,i,nt,i,i,i
CC(C)COc1cccc(C(=O)Nc2ccc(CN3CCOCC3)cc2)c1,i,nt,i,i,i
COc1cccc(NC(=O)COC(=O)c2ccc(C)c(S(=O)(=O)N3CCCCC3)c2)c1,i,nt,i,i,i
